Measurements pooled from the literature.
Target: Serine/threonine-protein kinase 32C (STK32C, Homo sapiens, UniProt Q86UX6)

CC(C)(C)c1ccc(-c2nc(CBr)nn2-c2cccc(O)c2)cc1
remaining binding (cell-free assay, competition with immobilised ligand; 10 µM): 54%

O=C(NCC1CCOCC1)c1n[nH]cc1NC(=O)c1c(F)cccc1F
remaining binding (binding, competition with immobilised ligand; 1 µM): 100%

CS(=O)(=O)N1CCCC(NC(=O)[C@H](CCC2CCCCC2)NC(=O)c2ccc(CNc3ncnc4c3nnn4-c3ccccc3)cc2)C1 (some centres unmarked)
remaining binding (cell-free assay, competition with immobilised ligand; 0.1 µM): 100%

c1cncc(-c2cccc(Nc3nccc(NC4CCCCC4)n3)c2)c1
remaining binding (binding, competition with immobilised ligand; 10 µM): 55%

C[C@H]1CCN(c2nccc(-c3cnn4ncccc34)n2)C1
remaining binding (binding; 1 µM): 100%

O=C(NCCCN1CCOCC1)c1ccc(Nc2ncc(Cl)c(-c3ccc(Cl)s3)n2)cc1
remaining binding (binding, competition with immobilised ligand; 1 µM): 100%

N[C@@H]1CCN(c2nccc(-c3cnn4ncccc34)n2)C1
remaining binding (binding; 1 µM): 99%

COc1cnc(Nc2cccc(S(N)(=O)=O)c2)nc1N1CCN(c2ccccc2)CC1
remaining binding (binding, competition with immobilised ligand; 1 µM): 100%

FC(F)(F)Oc1cccc(-c2cnc3ccc(-c4ccncc4)nn23)c1
remaining binding (binding, competition with immobilised ligand; 5 µM): 89%

CCOC(=O)c1cc2cc(-c3cc(C(=O)NCc4ccc(C(=O)O)cc4)nn3C)ccc2[nH]1
remaining binding (cell-free assay, competition with immobilised ligand; 0.1 µM): 100%

C[C@@H]1CN(c2ccc3ncc(-c4ccc5[nH]nc(C6CC6)c5c4)n3n2)C[C@H](C)O1
remaining binding (binding, competition with immobilised ligand; 50 nM): 85%

Cc1c(NC(=O)c2cc(C(N)=O)nc3cc(F)ccc23)c(C(F)(F)F)nn1Cc1ccc(C#N)cc1
remaining binding (binding, competition with immobilised ligand; 1 µM): 69%

O=C(c1ccc(Nc2ncc(Cl)c(-c3ccc(Cl)s3)n2)cc1)N1CCC(N2CCCC2)CC1
remaining binding (binding, competition with immobilised ligand; 1 µM): 100%

CC(=O)N1CCC(c2ccc(C(=O)NC(=N)N)cc2C(F)(F)F)CC1
remaining binding (cell-free assay, competition with immobilised ligand; 1 µM): 100%

CC1CCCN1c1nccc(-c2cnn3ncccc23)n1 (centres unmarked)
remaining binding (binding; 1 µM): 100%

O=C(Nc1cnc(Oc2ccc(F)cc2)nc1)N1CCc2ncccc2[C@@H]1c1ccc(F)cc1
remaining binding (cell-free assay, competition with immobilised ligand; 1 µM): 96%

CN(CCCC(F)(F)F)c1nccc(-c2cnn3ncccc23)n1
remaining binding (binding; 1 µM): 65%
